Values after ≈ are worked out from the molar mass of the structure shown. A value given as a limit tells only on which side of the number the result lay.

Data set [1] deals with Tyrosine-protein kinase JAK2 (Homo sapiens, UniProt O60674).
Data set [2] can be described thus: Antiproliferative activity against human DERL7 cells after 72 hrs by Cell Titer-Glo assay. Conditions: DERL7, 72 h. It is filed as functional, cell-based.
The subject of data set [3] is A2780. The data set can be described thus: Antiproliferative activity against human A2780 cells after 72 hrs by Cell Titer-Glo assay. It is filed as functional, cell-based. Conditions: A2780, 72 h. Background: In ATP-based viability assays light output follows the ATP content of the culture.
For data set [4], the target named is Tyrosine-protein kinase JAK2 (Homo sapiens, UniProt O60674, V617F).
Data set [5] can be described thus: Solubility of the compound in buffer at pH7. The class given is physicochemical. Conditions: pH 7.
A short description of data set [6]: AUC(infinity) in Balb nu/nu mouse at 10 mg/kg, po. The class given is ADME, organism-based. Details: time infinity, dose 10 mg/kg, route oral. Conditions: plasma. The gist of the method:
(§1)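 Overnight-fasted male Nu/Nu mice, single oral dose in 0.5% methocel, three mice. Saphenous vein blood taken at predose, 0.083, 0.5, 1, 6 and 24 h. Plasma obtained by centrifugation at 10,000g, 3 min, 4 °C, stored at -80 °C, then analysed by LC/MS/MS.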

Data set [7] can be described thus: Half life in Balb nu/nu mouse at 10 mg/kg, iv. It is filed as ADME, organism-based. Also on record: dose 10 mg/kg, route intravenous. Conditions: in vivo. The gist of the method:
(§2)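 Overnight-fasted male Nu/Nu mice, single intravenous dose in 10% Tween 80 in 5% dextrose, three mice. Saphenous vein blood taken at predose, 0.083, 0.5, 1, 6 and 24 h. Plasma obtained by centrifugation at 10,000g, 3 min, 4 °C, stored at -80 °C, then analysed by LC/MS/MS.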

A short description of data set [8]: Cmax in Balb nu/nu mouse at 10 mg/kg, po. The class given is ADME, organism-based. Also on record: dose 10 mg/kg, route oral. The note with it: in vivo. The gist of the method:
as §1

Data set [9] can be described thus: Half life in Balb nu/nu mouse at 10 mg/kg, po. Details: dose 10 mg/kg, route oral. The class given is ADME, organism-based. The note with it: in vivo. The gist of the method: as §1
The nature of data set [10]: Oral bioavailability in Balb nu/nu mouse at 10 mg/kg. The note with it: in vivo. The class given is ADME, organism-based. The gist of the method:
as §1

Data set [11] is described as follows: Volume of distribution at steady state in Balb nu/nu mouse at 10 mg/kg, iv. Details: dose 10 mg/kg, route intravenous. The note with it: in vivo, read-out: Vdss. It is filed as ADME, organism-based. The gist of the method: as §2
A short description of data set [12]: Cmax in Balb nu/nu mouse at 10 mg/kg, iv. It is filed as ADME, organism-based. Details: dose 10 mg/kg, route intravenous. The note with it: in vivo. The gist of the method:
as §2

In data set [13] the test system is Mus musculus. The data set can be described thus: (§3) AUC(infinity) in Balb nu/nu mouse at 10 mg/kg, iv. It is filed as ADME, organism-based, Plasma. The note with it: in vivo. Also on record: dose 10 mg/kg, route intravenous, time infinity. The gist of the method:
as §2

Data set [14] is described as follows: Clearance in Balb nu/nu mouse at 10 mg/kg, iv. It is filed as ADME, organism-based. Also on record: dose 10 mg/kg, route intravenous. The note with it: in vivo. The gist of the method: as §2
A short description of data set [15]: as §3. Conditions: Balb nu/nu, plasma. It is filed as ADME, organism-based, Plasma. Also on record: dose 10 mg/kg, route intravenous, time infinity. The gist of the method: as §2

Tyrosine-protein kinase JAK2 (Homo sapiens, UniProt O60674), sequence (O60674 whole entry): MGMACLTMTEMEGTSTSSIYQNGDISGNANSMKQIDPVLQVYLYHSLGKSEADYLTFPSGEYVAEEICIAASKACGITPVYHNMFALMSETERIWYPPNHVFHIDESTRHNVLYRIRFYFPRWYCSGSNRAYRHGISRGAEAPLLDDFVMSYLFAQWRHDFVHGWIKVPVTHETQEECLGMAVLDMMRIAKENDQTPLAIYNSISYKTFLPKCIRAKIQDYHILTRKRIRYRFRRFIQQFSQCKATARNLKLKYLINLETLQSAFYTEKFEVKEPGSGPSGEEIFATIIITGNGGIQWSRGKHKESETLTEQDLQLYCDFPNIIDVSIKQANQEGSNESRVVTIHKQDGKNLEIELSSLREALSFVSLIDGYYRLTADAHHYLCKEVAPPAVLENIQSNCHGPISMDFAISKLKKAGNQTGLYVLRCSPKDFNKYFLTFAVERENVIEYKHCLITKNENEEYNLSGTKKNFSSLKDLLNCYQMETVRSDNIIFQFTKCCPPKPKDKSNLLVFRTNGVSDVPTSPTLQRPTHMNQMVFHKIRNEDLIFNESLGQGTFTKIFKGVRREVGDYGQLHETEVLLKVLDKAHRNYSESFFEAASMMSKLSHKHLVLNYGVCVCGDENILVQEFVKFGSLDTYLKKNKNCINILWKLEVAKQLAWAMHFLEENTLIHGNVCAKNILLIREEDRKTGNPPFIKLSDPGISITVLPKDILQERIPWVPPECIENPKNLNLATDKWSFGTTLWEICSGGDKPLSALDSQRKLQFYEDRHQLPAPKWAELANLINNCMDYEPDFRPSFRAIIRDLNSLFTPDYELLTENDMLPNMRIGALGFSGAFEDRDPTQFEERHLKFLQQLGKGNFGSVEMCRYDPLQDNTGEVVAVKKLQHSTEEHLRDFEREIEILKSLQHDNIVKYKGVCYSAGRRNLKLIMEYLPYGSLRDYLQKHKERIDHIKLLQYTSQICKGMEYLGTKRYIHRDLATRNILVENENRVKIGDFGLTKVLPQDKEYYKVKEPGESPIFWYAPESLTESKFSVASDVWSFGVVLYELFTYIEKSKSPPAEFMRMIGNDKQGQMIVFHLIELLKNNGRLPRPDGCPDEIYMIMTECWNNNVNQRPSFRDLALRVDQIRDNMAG
Tyrosine-protein kinase JAK2 (Homo sapiens, UniProt O60674, V617F), sequence (O60674 whole entry V617F): as the sequence (O60674 whole entry) above, with V617F counted along it

One may read the IC50 as the concentration that gives 50% inhibition. The low end stands for greater potency, the high end for weaker potency. Molecule `Cc1ccc(Cl)cc1-c1[nH]c(-c2ccnc(N)n2)cc1C(=O)NCCO` showed an IC50 in data set [1] of 57 nM.
In the case of `CNC(=O)c1cc(-c2ccnc(N)n2)[nH]c1-c1cc(Cl)ccc1C`, the IC50 in [2] was determined as 2070 nM; in data set [3] it was 980 nM; in [1] it was 35 nM; in [4], 480 nM.
In data set [1], `NC(=O)c1cc(-c2ccnc(N)n2)[nH]c1-c1cc(Cl)ccc1C(F)(F)F` yielded an IC50 of 53 nM.
Consider `Cc1ccc(Cl)cc1-c1[nH]c(-c2ccnc(N)n2)cc1C(=O)NC1CCN(C)CC1`, for which the IC50 is 46 nM in data set [1] and more than 3000 nM in data set [4].
`CCNC(=O)c1cc(-c2ccnc(N)n2)[nH]c1-c1cc(Cl)ccc1C` yielded an IC50 in [1] of 109 nM.
Take `CNCCNC(=O)c1cc(-c2ccnc(N)n2)[nH]c1-c1cc(Cl)ccc1C`: the IC50 in [1] was 44 nM; in [4], more than 3000 nM.
The molecule `COc1ccc(CNc2nccc(-c3cc(C(N)=O)c(-c4cc(Cl)ccc4C)[nH]3)n2)cc1` showed an IC50 in data set [1] of 394 nM.
In the case of `Cc1ccc(Cl)cc1-c1[nH]c(-c2ccnc(Nc3ccc(N4CCN(C)CC4)cc3)n2)cc1C(N)=O`, in data set [1], 59 nM corresponded to half-maximal inhibition (IC50).
`Cc1ccc(Cl)cc1-c1[nH]c(-c2ccnc(N)n2)cc1C(=O)N(C)C` displayed an IC50 in data set [1] of 3060 nM.
`Cc1ccc(Cl)cc1-c1[nH]c(-c2ccnc(N)n2)cc1C(=O)Nc1ccccc1` came in with an IC50 in data set [1] of 247 nM.
`NC(=O)c1cc(-c2ccnc(N)n2)[nH]c1-c1ccccc1` registered an IC50 in data set [1] of 3200 nM.
Still for that read-out and setting: the same measure for `CC(C)c1ccc(Cl)cc1-c1[nH]c(-c2ccnc(N)n2)cc1C(N)=O`: 150 nM.
`Cc1ccccc1-c1[nH]c(-c2ccnc(N)n2)cc1C(N)=O` returned an IC50 in [1] of 695 nM.
As for `NC(=O)c1cc(-c2ccnc(N)n2)[nH]c1-c1cc(OC(F)(F)F)ccc1Cl`, the IC50 turned out to be 24 nM in data set [1] and 1100 nM in [4].
Molecule `NC(=O)c1cc(-c2ccnc(N)n2)[nH]c1-c1cccc(Cl)c1` yielded an IC50 in data set [1] of 617 nM.
For `Cc1ccc(Cl)cc1-c1c(C(N)=O)cc(-c2ccnc(N)n2)n1C`, 66 nM corresponded to half-maximal inhibition in data set [1] (IC50).
For the molecule `Cc1ccc(Cl)cc1-c1[nH]c(-c2ccnc(N)n2)cc1C(=O)NCC(C)C`, in data set [1], it took 384 nM to reach half-maximal inhibition (IC50).
For `Cc1ccc(Cl)cc1-c1[nH]c(-c2ccnc(N)n2)cc1C(N)=O`, the figures for the IC50 in [2] and in data set [3] were 740 nM and 380 nM, respectively.
Turning to `NC(=O)c1cc(-c2ccnc(N)n2)[nH]c1-c1cc(C(F)(F)F)ccc1C(F)(F)F`, the IC50 in data set [1] amounted to 21 nM; in [4], 3070 nM.
Regarding `NC(=O)c1cc(-c2ccnc(N)n2)[nH]c1-c1ccccc1Cl`, in data set [1], the midpoint of inhibition, the IC50, lay at 615 nM.
In the case of `Cc1ccc(Cl)cc1-c1c(C(N)=O)cc(-c2ccnc(Nc3ccc(N4CCN(C)CC4)cc3)n2)n1C`, the figures for the IC50 in data set [1] and in [4] were 22 nM and 250 nM, respectively.
With `Cc1ccc(Cl)cc1-c1[nH]c(-c2ccnc(N)n2)cc1C(=O)NCCF`, the IC50 in data set [1] came to 114 nM.
Turning to `Cc1ccc(C(F)(F)F)cc1-c1[nH]c(-c2ccnc(N)n2)cc1C(N)=O`, the IC50 in data set [2] came to 640 nM; in data set [3] it was 440 nM; in [1], 10 nM; in data set [4] it was 760 nM.
The solubility is how much of the substance goes into solution per volume. Low readings indicate little dissolved substance, high ones much dissolved substance. Broadly, the AUC(0-inf) is total exposure, with the tail of the curve extrapolated. Low readings indicate low exposure, high ones high exposure. A word on the half-life: it is the time in which the quantity being followed falls by half. Higher therefore signals slow loss. For orientation: Cmax means the maximum level reached in the sampled fluid or tissue. The term bioavailability denotes dose-corrected exposure relative to a reference, in per cent. The low end stands for poor availability, the high end for good availability. The term AUC denotes concentration integrated over time. A low value points to low exposure. `CCc1ccc(Cl)cc1-c1[nH]c(-c2ccnc(N)n2)cc1C(N)=O` returned a solubility in data set [5] of 200 µM (≈ 68.4 µg/mL). Moreover, the IC50 came to 880 nM in [2] and 2000 nM in [3]. The AUC(0-inf) in data set [6] was found to be 0.7 µM·h. The half-life in data set [7] was 12 min; in [9], 48 min. The Cmax in [8] is 0.6 µM; in data set [12], 4.5 µM. Besides, the bioavailability in [10] came to 17%. For the same molecule, the Vd in [11] was found to be 1.8 L/kg. This molecule also displayed an area under the curve (AUC) in data set [13] of 2 µM·h.
In turn, `COc1ccc(Cl)cc1-c1[nH]c(-c2ccnc(N)n2)cc1C(N)=O` yielded an IC50 in data set [1] of 308 nM.
A word on the clearance: it is the volume of plasma or blood freed of the substance per unit of time. A higher clearance goes with efficient removal. The molecule `CCc1ccc(C(F)(F)F)cc1-c1[nH]c(-c2ccnc(N)n2)cc1C(N)=O` showed a solubility in [5] of 182 µM (≈ 68.3 µg/mL). Further, the IC50 in data set [2] was 1470 nM; in [3], 2210 nM; in data set [4], 320 nM. Moreover, the total exposure AUC(0-inf) was 4.6 µM·h in data set [6] and 20.7 µM·h in data set [15]. Moreover, the half-life is 60 min in data set [7] and 108 min in data set [9]. The molecule further displayed a clearance in [14] of 21.6 mL/min/kg. In addition, the figures for the Cmax in data set [8] and in [12] were 4.4 µM and 38.9 µM, respectively. Moreover, the bioavailability in data set [10] was 24%. For the same molecule, in data set [11], the Vd is 0.6 L/kg.
As for `Cc1ccc(Cl)cc1-c1[nH]c(-c2ccncn2)cc1C(N)=O`, the IC50 in data set [1] was found to be 1240 nM.
The same measure, in the same setting: the same measure for `Cc1ccc(Cl)cc1-c1[nH]c(-c2ccnc(N)n2)cc1C(=O)NCc1ccccc1`: 154 nM.
On to `NC(=O)c1cc(-c2ccnc(N)n2)[nH]c1-c1cc(Cl)ccc1Cl`, for which the IC50 in data set [2] was found to be 1660 nM; in [3], 2460 nM; in data set [4], 700 nM.

These data come from ChEMBL document CHEMBL3352511, “Pyrrole-3-carboxamides as potent and selective JAK2 inhibitors” (Bioorg Med Chem, 2014).
